# Source: PubChem (Broad Institute)
# SR-BI uptake up – activators of SR-BI mediated DiI-HDL uptake, primary screen, ldlA[mSR-BI] CHO cells, DiI fluorescence | 3 h; 100 = double the neutral-control signal | AID 504775, 2011 | 320,000 tested, 0.096% active | activation, % at 12.5 µM;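 active means mean replicate activation of at least 60% and every replicate at or above 60%; inconclusive means mean or all-replicate condition met, but not both; inactive means mean below 60% and not all replicates reaching 60%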;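 further: 0% = median plate neutral-control signal and 100% = twice that signal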
#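 system = CHO ldlA[mSR-BI] cells, LDL receptor-null, SR-BI overexpressing | medium = Ham's F12 with 0.5% BSA, HEPES 25 mM, pH 7.4 | probe or stimulus = DiI-HDL 10 µg/mL | compound dosing = single-point compound dose | incubation = compound exposure 3 h, 37 °C | technique = DiI fluorescence, bottom read | read-out = cell-associated DiI fluorescence as measure of HDL uptake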
# dFosB act – activators of delta FosB homodimer, primary screen, biochemical, fluorescence polarization, TAMRA-CDK5 oligo, single point. purified delta FosB; percent of positive-control signal above neutral wells. activation, % at 25 µM. 340,000 tested, 0.99% active. AID 493131, 2011;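 active means mean activation above about 17%, with every replicate also reaching it, limit read from the data, passing the limit was not always enough; inconclusive means only one of the two conditions met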
# Target sequence (P13346 whole entry, looked up): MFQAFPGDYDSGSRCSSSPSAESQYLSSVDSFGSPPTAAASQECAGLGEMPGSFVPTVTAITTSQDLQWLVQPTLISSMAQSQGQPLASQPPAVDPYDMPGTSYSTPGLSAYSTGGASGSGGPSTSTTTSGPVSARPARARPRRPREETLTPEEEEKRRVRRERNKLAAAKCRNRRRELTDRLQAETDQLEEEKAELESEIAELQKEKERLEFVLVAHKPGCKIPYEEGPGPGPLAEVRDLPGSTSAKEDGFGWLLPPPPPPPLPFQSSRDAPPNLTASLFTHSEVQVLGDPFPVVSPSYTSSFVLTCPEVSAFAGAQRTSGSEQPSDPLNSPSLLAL
# CDK5 p35 inh – inhibitors of human CDK5/p35 kinase, primary screen, biochemical, single concentration. Recombinant CDK5/p35, ADP-Glo luminescence, 60 min. inhibition, % at 10 µM. 330,000 tested, 0.01% active;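 active means highest replicate inhibition of at least 50% and at least 75% of replicates reaching 50%; inconclusive means only one of the two criteria met; inactive means both criteria failed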;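 further: plate controls were DMSO neutral control for no effect and GW8510 at 10 µM for full effect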
# NSD2 inh – NSD2 histone methyltransferase inhibitors, primary screen, biochemical, AlphaScreen, single concentration, set 2. inhibition, % at 12.5 µM. AID 743445, 2014. 310,000 tested, 0.54% active. Histone-lysine N-methyltransferase NSD2 (Homo sapiens), O96028. NSD2 peptide methylation, 120 min
# DYRK1A inh – rat Dyrk1A kinase inhibitors, primary screen, biochemical, single point, plate reader | 310,000 tested, 0.43% active | Dual specificity tyrosine-phosphorylation-regulated kinase 1A (Rattus norvegicus), Q63470 | inhibition, % at 12.5 µM | ADP-Glo luminescence, NFATc1 peptide;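 further: plate controls were vehicle with enzyme for no effect and no enzyme for full effect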
# SR-BI HDL uptake – inhibitors of SR-BI mediated HDL lipid uptake, primary screen, ldlA[mSR-BI] cells, fluorescence, single point; Scavenger receptor class B member 1 (Mus musculus), Q61009; ldlA[mSR-BI] CHO cells, DiI-HDL uptake fluorescence, 3 h; inhibition, % at 12.5 µM; 320,000 tested, 0.96% active; AID 488896, 2010;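 active means mean replicate inhibition of at least 70% and a set share of replicates each scoring 70 or more; inconclusive means meets just one of the two criteria; inactive means fails both criteria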;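 further: 0% = median of neutral control wells and 100% = median of positive control wells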
# The depositor's hits bear a star; ? = inconclusive; · = no result given. Compounds with a hit are over-represented: about 2.5% of the library has one in this group of screens. Unless noted, no stated cut-off is given here; in the data, active means inhibition above about 50%; inactive means the rest.
SMILES,SR-BI uptake up,dFosB act,CDK5 p35 inh,NSD2 inh,DYRK1A inh,SR-BI HDL uptake
O=C(N/N=C/c1ccccc1[N+](=O)[O-])c1ccc2c(c1)OCCO2,·,-15,1,-2,4,·
CCCCn1c(N)c(N(CCOC)C(=O)CSc2ccc([N+](=O)[O-])cc2)c(=O)[nH]c1=O,14,-12,0,-2,-1,-14
CC1(O)CC(c2ccc(Cl)cc2)=NN1C(=O)c1ccc([N+](=O)[O-])cc1 (centres undefined),-89,-2,2,26,0,89*
O=C(CCSCCC(=O)NN=Cc1ccccc1O)NN=Cc1ccccc1O,12,36*,-3,0,-1,-12
COc1ccccc1-c1nnc2n1N=C(c1ccc(O)c(O)c1)CS2,8,4,0,56*,10,-8
O=C(O)c1ccccc1NC(c1ccccc1)c1ccc2cccnc2c1O (centres undefined),0,-16,8,·,4,0
CCOc1cc(C2Nc3cccc4cccc(c34)N2)ccc1O,-49,32*,0,·,2,49
COc1cc(OC)c(NC(=S)Nc2cccc(C(C)=O)c2)cc1Cl,-87,8,2,0,7,87*
COc1cccc(-c2cnc(C(O)c3ccc(C)c(F)c3)[nH]2)c1 (centres undefined),·,·,·,4,·,·
COc1cccc(/C=N/NC(=S)NC2CC3CC2C2C=CCC32)c1O (centres undefined),-51,0,0,3,-15,51
CCN(CC(=O)NCCCn1ccnc1)S(=O)(=O)c1ccc(C)cc1,18,-2,0,-5,1,-18
CC(=O)c1ccc(N(CC(=O)NCc2ccc3c(c2)OCO3)C(=O)c2csnn2)cc1,-11,5,2,·,-3,11
N#Cc1c(Cl)cccc1N1CCC(C(N)=O)CC1,·,·,·,-3,·,·
COCCNc1ccc([N+](=O)[O-])cc1C(=O)NC1CCCc2ccccc21 (centres undefined),-79,-8,-1,4,0,79*
NNC(=O)c1sc(-c2ccc(Cl)cc2)cc1N,-110,-6,-3,-3,-5,110*
Cc1ccc(C(=O)N2CCN(S(=O)(=O)c3ccc(Br)cc3)CC2)o1,·,-2,1,-5,-3,·
COc1cccc(-c2csc(NC(=O)Nc3ccccc3)n2)c1,-77,3,1,4,-4,77*
Nc1ccc(OCCCc2c(N)nc(N)nc2N)cc1,-9,21*,1,2,-3,9
O=C(CSc1nc2ccc(Cl)cc2[nH]1)c1ccc2c(c1)OCO2,-4,-3,-6,·,7,4
COc1cccc(/C=N/NC(=O)c2[nH]c(C)c(C(=O)N/N=C/c3cccc(OC)c3O)c2C)c1O,-125,3,-2,·,1,125*
COC(=O)c1ccc(C2c3[nH]c4ccccc4c3C[C@H]3C(=O)N(C4CCN(Cc5ccccc5)CC4)CC(=O)N23)cc1 (some centres undefined),-32,55*,0,-2,-5,32
CCn1c2ccccc2c2nnc(SCC(=O)Nc3c(C)n(C)n(-c4ccccc4)c3=O)nc21,-14,0,-5,2,1,14
COc1ccccc1OCC(=O)Nc1ccc(S(=O)(=O)N2CCN(C)CC2)cc1,19,-10,0,4,-4,-19
Cc1c(NC(=O)CSc2nnc3c4ccccc4n(CCc4ccccc4)c3n2)c(=O)n(-c2ccccc2)n1C,-82,2,0,38,3,82*
Cc1cccc(C)c1OCC(=O)Nc1oc(-c2ccccc2)c(-c2ccccc2)c1C#N,-82,-1,1,·,-2,82*
SMILES,SR-BI uptake up,dFosB act,CDK5 p35 inh,NSD2 inh,DYRK1A inh,SR-BI HDL uptake
Brc1cccc(/C=N/Nc2nn[nH]n2)c1,2,2,0,-1,8,-2
CC(=O)O[C@H]1[C@H](OC(C)=O)C[C@]2(OC(C)=O)C[C@H]1OC2=O,·,·,·,24,·,·
COc1ccc(CCN(C)C(=O)c2c(C)noc2C)cc1OC,29,-9,0,-1,8,-29
CC(=NNC(=O)CSc1nnc(-c2ccccc2)n1-c1ccccc1)c1ccc2ccccc2c1,·,·,·,-1,·,·
COc1cc(C2=NOC(C(=O)N3CCN(c4ccc(F)cc4)CC3)C2)cc(OC)c1OC (centres undefined),-79,-8,0,3,-3,79*
C/C(=N\Nc1ccc([N+](=O)[O-])cc1)c1ccc(C#N)cc1,-78,4,1,-5,0,78*
CNc1sc(C(=O)c2cccs2)c(N)c1-c1nc2ccccc2s1,-95,-4,0,0,9,95*
O=C(Nc1cccc(C(F)(F)F)c1)Nc1ccc(N2CCCC2)c(S(=O)(=O)Nc2ccccc2Cl)c1,-91,3,0,0,3,91*
Cc1cccc(-c2nnc(SCC(=O)c3ccc(F)cc3)n2C)c1,·,·,·,-3,·,·
Cc1cc(N/N=C/c2ccc(O)cc2)c2cccc(C)c2n1,-10,105*,4,0,23,10
CC(=O)N1CCCN(C(=O)C2CCN(c3ncnc4c3sc3cccc(F)c34)CC2)CC1,·,·,·,1,·,·
CCOC(=O)/C(=C\C=C1/Sc2cc(OCC)c(OCC)cc2N1CC)C(C)=O,-78,-33,2,2,-7,78*
COc1ccc2oc(C(=O)OCC(=O)N(CCC#N)c3ccccc3)c(C)c2c1,-25,-6,0,22,0,25
COc1cc(/C=N/NC(=O)CC#N)ccc1Oc1nc(Cl)ncc1F,-82,-3,-4,1,-3,82*
Cc1ccc(S(=O)(=O)NC2(C(F)(F)F)NC(=O)N(Cc3ccccc3)C2=O)cc1 (centres undefined),0,2,-1,-3,·,0
CCOC(=O)c1c(C)[nH]c(C(=O)OCC(=O)N2CCN(S(=O)(=O)c3ccc(C)cc3C)CC2)c1C,-74,-11,2,-1,9,?
CC(=O)Nc1cccc(/C(C)=N/NC(N)=S)c1,-82,-9,0,0,-2,82*
COc1cccc(/C=N/NC(=O)c2ccc(-c3ccccc3)cc2)c1O,-123,16,0,0,6,123*
Cc1cccc(-c2c3c(nc4c2c(=O)n(C)c(=O)n4C)-c2ccccc2C3O)c1 (centres undefined),·,-18,2,·,-5,·
Nc1ncnc2c1ncn2[C@@H]1O[C@H](CNS(=O)(=O)CCCCl)[C@@H](O)[C@H]1O,-19,1,-3,·,11,19
